# Compound activity: PubChem BioAssay, The Scripps Research Institute Molecular Screening Center
# IMP-1 inhibitor: IMP-1 metallo-beta-lactamase inhibitors, primary screen, biochemical, epi-absorbance readout, Pseudomonas aeruginosa enzyme. AID 1556, 2009. purified IMP-1, nitrocefin hydrolysis, epi-absorbance fluorescence. metallo-beta-lactamase IMP-1 (Pseudomonas aeruginosa). 290,000 compounds, 0.45% hits. inhibition, % at 5.6 µM;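 active means inhibition above the mean plus 3 SD of all compounds in the same screening run, cut at about 4.5% in these data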;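 further: 0% = IMP-1 with DMSO and 100% = DMSO wells lacking enzyme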
#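 system = purified recombinant IMP-1 beta-lactamase | amount = 0.2 nM IMP-1, as dispensed | medium = HEPES buffer pH 7.1 with ZnSO4 and Brij 35 | times = 25 °C, 15 min preincubation, 25 min reaction | detection = plate fluorescence quenching by hydrolysis product, ex 480/em 530 nm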
# VIM-2 inhibitor: VIM-2 metallo-beta-lactamase inhibitors, primary screen, biochemical, epi-absorbance readout, Pseudomonas aeruginosa enzyme. inhibition, % at 5.6 µM. purified VIM-2, nitrocefin hydrolysis, epi-absorbance fluorescence. 290,000 compounds, 0.89% hits;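 active means inhibition above the mean of all tested compounds plus 3 SD, cutoff set per screening run, cut at about 7.5% in these data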;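 further: red hydrolysis product quenches plate fluorescence so inhibitors raise well fluorescence; 0% = enzyme with DMSO and 100% = DMSO without enzyme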
# CTSL1 counter-1: Fasciola hepatica cathepsin L1 inhibitors, primary screen, counter-screen for PFM18AAP inhibitor project, biochemical, QFRET, fluorogenic peptide substrate | recombinant F. hepatica cathepsin L1, Z-Leu-Arg-MCA fluorescence | inhibition, % at 5.96 µM | 300,000 compounds, 0.49% hits;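 active means inhibition above the mean of all tested compounds plus 3 SD, set per screening campaign, cut at about 17% in these data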;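 further: 0% = plate median of test compound wells and 100% = 1 µM Z-Phe-Ala-diazomethylketone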
# PfM18AAP inh-1: PfM18AAP inhibitors, malaria aminopeptidase, primary screen, biochemical, QFRET, recombinant enzyme; M18 aspartyl aminopeptidase (Plasmodium falciparum 3D7); H-Glu-NHMec fluorogenic cleavage; inhibition, % at 7.35 µM; 290,000 compounds, 1.2% hits;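 active means inhibition above the campaign mean inhibition over all tested compounds plus 3 SD, cut at about 28% in these data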;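 further: 0% = plate median of test compound wells and 100% = 2 mM ZnCl2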
# PfM18AAP inh-2: PfM18AAP inhibitors, malaria aminopeptidase, confirmation, biochemical, QFRET, recombinant enzyme, triplicate; inhibition, % at 7.35 µM; 2,400 compounds, 28% hits; H-Glu-NHMec fluorogenic cleavage; AID 2170, 2009; shares compounds with PfM18AAP inh-1;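 active means mean inhibition over replicate wells above the hit cutoff set for the earlier primary screen, cut at about 29% in these data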;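 further: 0% = median of test compound wells and 100% = 2 mM ZnCl2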
# CTSL1 counter-2: cathepsin L1 inhibitors, retest, confirmation, counter-screen for PFM18AAP inhibitor project, biochemical, QFRET, triplicate; AID 2178, 2009; purified cathepsin L1, Z-Leu-Arg-MCA fluorescence; 2,400 tested, under 10 active; shares compounds with PfM18AAP inh-1; inhibition, % at 5.96 µM;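 active means average inhibition across replicates above the hit cutoff set in the earlier primary screen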;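 further: 0% = median of test compound wells and 100% = Z-Phe-Ala-diazomethylketone 1 µM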
# Target sequence (P07711 whole entry, looked up): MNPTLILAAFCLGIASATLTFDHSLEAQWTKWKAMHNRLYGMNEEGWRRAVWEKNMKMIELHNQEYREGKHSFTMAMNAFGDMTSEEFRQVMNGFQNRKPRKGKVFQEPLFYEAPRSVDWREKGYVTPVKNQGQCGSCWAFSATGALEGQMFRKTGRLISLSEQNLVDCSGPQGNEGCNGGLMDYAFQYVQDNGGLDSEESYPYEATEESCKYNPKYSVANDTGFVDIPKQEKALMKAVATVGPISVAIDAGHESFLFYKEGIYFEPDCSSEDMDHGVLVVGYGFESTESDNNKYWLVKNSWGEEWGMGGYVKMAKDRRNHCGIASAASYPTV
# * = called active by the depositor; / = not tested or not shown. Only some compounds are listed: those with a hit (about 2.7% of all), similar ones and a draw of the others.
SMILES,IMP-1 inhibitor,VIM-2 inhibitor,CTSL1 counter-1,PfM18AAP inh-1,PfM18AAP inh-2,CTSL1 counter-2
Cc1nnc(-c2ccc(Oc3ccc(Br)cc3)c([N+](=O)[O-])c2)o1,-2.2,-0.7,7.8,32.8*,-55.4,-1.1
COc1ccc(N2CCN(CCCn3c(=S)[nH]c4ncccc4c3=O)CC2)cc1,-3.7,-1.6,3.0,44.9*,-37.5,-9.5
CCOc1cccc(/C=N/NC(=S)Nc2ccccc2[N+](=O)[O-])c1O,-2.3,-3.6,-1.1,-1.0,/,/
O=[N+]([O-])c1ccc(Nc2nc(N/N=C/c3cccc(F)c3)nc(N3CCCC3)n2)cc1,-1.6,0.0,-0.5,43.8*,-34.6,-0.2
CC(Nc1nc(-c2cccc(Br)c2)cs1)c1nc2cc(Cl)c(N3CCCCC3)cc2n1CCOCCO (configuration not stated),0.5,0.4,-1.5,-8.9,/,/
Cc1nnc(SCC(=O)Nc2cccc(S(=O)(=O)N(C)c3ccccc3)c2)s1,0.4,-1.1,0.3,-0.8,/,/
Cn1c(=O)c(Nc2ccc(O)cc2)c2c3c(cccc31)C(=O)c1ccccc1-2,-1.0,4.4,1.5,-6.3,/,/
O=C(CSc1ncn[nH]1)NN(c1ccccc1)c1ccccc1,-3.1,-3.2,-1.5,3.9,/,/
COc1ccccc1NC(=O)CNC(=O)c1ccc(Br)o1,0.3,1.3,0.6,-11.7,/,/
Cc1cc(C)nc(SSc2nc(C)cc(C)n2)n1,-3.9,-2.2,0.6,60.7*,27.8,5.4
COc1cccc(-n2c(SCc3cc(=O)oc4cc(O)c(O)cc34)nc3ccccc3c2=O)c1,-2.0,6.5,-0.8,55.9*,-10.1,5.9
O=C(Nc1ccccc1O)c1ccccc1O,-1.6,-6.4,-5.3,34.0*,29.3*,-5.0
Cc1ccc(NC(=O)CSc2ncn[nH]2)cc1,-2.1,3.3,-3.2,31.9*,11.2,0.1
CCOC(=O)c1c(-c2ccc(C)o2)csc1NC(=O)CSc1ncn[nH]1,1.0,0.6,3.0,60.5*,25.5,1.5
Cc1c(C(=O)N(C)c2ccc(Cl)cc2)cnn1-c1ccccc1,-1.2,0.7,-0.4,5.3,/,/
Cc1cc(/C=N/Nc2ccc([N+](=O)[O-])cn2)c(C)n1-c1ccccc1,-0.3,3.4,3.4,51.1*,-19.9,3.2
CC(=O)Nc1ccc(NC(=O)CC(NC(=O)c2ccccc2)c2ccccc2)cc1 (configuration not stated),-1.4,-0.5,-1.0,-2.4,/,/
CCOc1ccccc1NC(=O)c1oc2ccccc2c1NC(=O)C1CC1,-1.3,-0.5,-1.5,5.6,/,/
Cc1cc(/C=C2\SC(=O)N(C)C2=O)c(C)n1-c1ccc(O)cc1,-2.1,4.3,-2.6,33.0*,-47.5,-2.4
COc1ccc(C(=O)n2cnnc2N)cc1,-1.2,-3.2,2.5,47.9*,60.6*,0.9
CC1(C)Cc2c(c(N3CCOCC3)nc3sc(C(=O)Nc4ccc(Cl)cc4)c(N)c23)CO1,-2.3,-2.3,4.9,40.0*,0.2,-7.3
CC(C)c1ccc(N2C(=O)C(Cl)=C(N3CCOCC3)C2=O)cc1,-0.7,-3.4,2.9,38.1*,-28.5,-1.2
Cc1ccc(C)c(S(=O)(=O)NNC(=O)c2sc(NS(=O)(=O)c3ccccc3)nc2C)c1,-2.9,-3.2,2.9,36.1*,-9.9,-0.6
N#C/C(=C/c1ccc(O)c(O)c1)c1nc2ccccc2[nH]1,-2.1,-1.0,4.8,62.1*,43.3*,-1.2
Cc1ccc(C(=O)O[C@H](C(=O)O)[C@H](OC(=O)c2ccc(C)cc2)C(=O)O)cc1,-2.4,-2.9,1.1,3.0,/,/
SMILES,IMP-1 inhibitor,VIM-2 inhibitor,CTSL1 counter-1,PfM18AAP inh-1,PfM18AAP inh-2,CTSL1 counter-2
COC(=O)c1ccc(-n2c(C)cc(/C=N/Nc3nc(C)cc(=O)[nH]3)c2C)cc1,-5.0,-5.5,-0.6,11.7,/,/
CCCc1cc(=O)oc2c(CN3CCCC3)c(O)ccc12,-2.0,-0.5,13.1,0.3,/,/
O=C(Cc1ccc([N+](=O)[O-])cc1)c1c(O)cc(O)cc1O,-2.1,-2.8,-1.1,44.1*,21.0,-9.3
COc1ccc(N2C(=O)CCC(C(=O)N3CCN(c4ccccn4)CC3)C2c2ccc(F)cc2)cc1 (configuration not stated),-0.4,-3.4,0.5,1.9,/,/
Cc1c(-c2ccccc2)sc(N)c1C(=O)N1CCOCC1,-2.0,-0.8,-3.5,35.9*,-17.3,-1.4
O=C(COc1ccc2ccccc2c1Br)Nn1cnnc1,-4.7,-0.1,1.9,56.2*,37.1*,-2.3
CC(C)(C)c1nnc(N/N=C/c2ccc(Br)cc2)n(N)c1=O,-1.1,-2.9,0.9,42.7*,-38.0,1.6
Oc1cccc(C=Nc2cccc3ccccc23)c1O,1.1,2.3,-2.7,49.9*,31.8*,-2.4
c1ccc(CN2CCN(C3=Nc4cccc5cccc3c45)CC2)cc1,-1.8,-0.7,/,-0.2,/,/
CCNc1nc(NCC)nc(N/N=C/c2ccc(O)c(O)c2)n1,-6.1,-5.5,0.9,46.8*,33.0*,-0.1
CN1CCc2cccc3c2[C@@H]1Cc1ccc(O)c(O)c1-3,-3.2,2.1,0.9,36.4*,78.5*,2.6
COc1ccc(C(=O)NCCCCCC(=O)N/N=C/c2ccco2)cc1OC,-0.9,-3.0,-1.3,0.1,/,/
O=C(c1ccc(Cl)cc1)c1c[nH]c(C(=O)NNc2ccccc2)c1,-0.5,-1.9,-3.4,33.2*,-5.7,-0.9
CC(C)c1ccc(S(=O)(=O)N2CCN(C(=O)C3CCCC3)CC2)cc1,0.3,-1.1,-0.4,-15.9,/,/
Cc1cc(Cl)ccc1OCCCC(=O)NCCN1C(=O)S/C(=C\c2cccnc2)C1=O,-2.8,1.4,6.3,3.4,/,/
CC(C)(C)c1ccc(/C=N/Nc2ccc(C(=O)O)cc2)cc1,-3.4,-1.9,6.6,-6.3,/,/
COc1ccc(/C(C)=N/NC(=O)CNC(=O)/C=C\c2ccccc2)c(OC)c1,-1.8,-1.8,6.2,-11.2,/,/
CCOC(=O)C1=C(CSc2nc(-c3ccncc3)ccc2C#N)OC(N)=C(C#N)C1c1ccc(OC)cc1 (configuration not stated),4.0,-0.4,3.4,34.5*,-7.1,3.6
COC(=O)c1sc(N2C(=O)C(=O)/C(=C(/O)c3ccccc3)C2c2ccco2)nc1C (configuration not stated),-2.2,-1.6,2.0,21.8,/,/
O=C(Nc1ccc(Cl)c(C(F)(F)F)c1)[C@@H]1CC=C[C@@H]2CCN(C3CC3)C(=O)[C@@H]21,/,/,-0.9,/,/,/
O=C(CSc1ncn[nH]1)Nc1nnc(-c2ccccc2)s1,-1.4,-4.3,-2.6,63.9*,65.7*,1.6
CC(=O)Nc1ccc(-c2cc(NC(C)=O)n(-c3ccccc3)n2)cc1,1.0,0.6,3.1,1.5,/,/
COc1cccc(C(=O)CSc2nnnn2C2CCCCC2)c1,-1.5,-0.9,1.6,8.4,/,/
NC(=O)C1CCN(C(=O)C(=O)c2cn(CC(=O)N3CCCC3)c3ccccc23)CC1,-4.7,-3.0,-1.2,43.0*,-40.7,-2.8
COc1cc(C(=S)N2CCCC2)ccc1OCc1ccc(C)cc1,-1.1,-0.7,6.0,-2.2,/,/
c1ccc2sc(NN=C3CCCCCC3)nc2c1,-4.3,-3.0,7.0,33.4*,-35.3,0.2
COC(CN(C)C(C(=O)NC1CCCCC1)c1ccccc1)OC (configuration not stated),-3.5,-2.6,-0.9,0.0,/,/
